According to ChEMBL document CHEMBL3112482, “Nonclassical antifolates, part 5. Benzodiazepine analogs as a new class of DHFR inhibitors: synthesis, antitumor testing and molecular modeling study” (Eur J Med Chem, 2014):

How the values were obtained:
CCRF-CEM = experiment: Growth inhibition of human CCRF-CEM cells at 10 uM after 48 hrs; type: functional; details: read-out: GI
In short: (§1)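 Single-dose primary screen in the NCI 60 human tumour cell line panel, run at the NCI facility. The panel covers nine subpanels: leukaemia, non-small cell lung, colon, CNS, melanoma, ovarian, renal, prostate and breast. Read-out was percent growth of treated cells, shown as a mean graph and reported as percent growth inhibition.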

NCI-H322M = experiment: Growth inhibition of human NCI-H322M cells at 10 uM after 48 hrs; type: functional; details: read-out: GI; in short: as §1
OVCAR-8 = experiment: Growth inhibition of human OVCAR8 cells at 10 uM after 48 hrs; type: functional; details: OVCAR-8, 48 h, read-out: GI; in short: as §1
IGROV-1 = experiment: Growth inhibition of human IGROV1 cells at 10 uM after 48 hrs; type: functional; details: IGROV-1, 48 h, read-out: GI; in short: as §1
[1] = Growth inhibition of human OVCAR4 cells at 10 uM after 48 hrs; type: functional; details: OVCAR-4, 48 h, read-out: GI; in short: as §1
MCF7 = experiment: Growth inhibition of human MCF7 cells at 10 uM after 48 hrs; type: functional; details: MCF7, 48 h, read-out: GI; in short: as §1
MOLT-4 = experiment: Growth inhibition of human MOLT4 cells at 10 uM after 48 hrs; type: functional; details: MOLT-4, 48 h, read-out: GI; in short: as §1
OVCAR-3 = experiment: Growth inhibition of human OVCAR3 cells at 10 uM after 48 hrs; type: functional; details: OVCAR-3, 48 h, read-out: GI; in short: as §1
[2] = Growth inhibition of human RXF393 cells at 10 uM after 48 hrs; type: functional; details: RXF 393, 48 h, read-out: GI; in short: as §1
HL-60(TB) = experiment: Growth inhibition of human HL-60(TB) cells at 10 uM after 48 hrs; type: functional; details: HL-60, 48 h, read-out: GI
In short: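 NCI 60-cell-line human tumour panel covering nine subpanels (leukaemia, non-small cell lung, colon, CNS, melanoma, ovarian, renal, prostate, breast), run at the NCI facility. Primary screen tested a single dose of each compound. Read-out was percent growth of treated cells versus untreated cells, reported from the mean graph as percentage growth inhibition.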

KM12 = experiment: Growth inhibition of human KM12 cells at 10 uM after 48 hrs; type: functional; details: KM12, 48 h, read-out: GI; in short: as §1
[3] = Growth inhibition of human NCI-ADR-RES cells at 10 uM after 48 hrs; type: functional; details: read-out: GI; in short: as §1
SK-OV-3 = experiment: Growth inhibition of human SKOV3 cells at 10 uM after 48 hrs; type: functional; details: SK-OV-3, 48 h, read-out: GI
In short: (§2)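 NCI 60-cell-line disease-oriented human tumor panel, single-dose primary screen at 10 µM. Data given as mean-graph percent growth of treated cells, reported as percent growth inhibition (GI %).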

MDA-MB-231 = experiment: Growth inhibition of human MDA-MB-231 cells at 10 uM after 48 hrs; type: functional; details: MDA-MB-231, 48 h, read-out: GI; in short: as §1
[4] = Growth inhibition of human SF539 cells at 10 uM after 48 hrs; type: functional; details: SF-539, 48 h, read-out: GI; in short: as §2
SNB-75 = experiment: Growth inhibition of human SNB75 cells at 10 uM after 48 hrs; type: functional; details: SNB-75, 48 h, read-out: GI; in short: as §2
SN12C = experiment: Growth inhibition of human SN12C cells at 10 uM after 48 hrs; type: functional; details: read-out: GI; in short: as §2
[5] = Cytotoxicity against human prostate cancer cells at 10 uM after 48 hrs; type: functional; details: Cancer cell lines
SW-620 = experiment: Growth inhibition of human SW620 cells at 10 uM after 48 hrs; type: functional; details: SW-620, 48 h, read-out: GI; in short: as §2
TK-10 = experiment: Growth inhibition of human TK10 cells at 10 uM after 48 hrs; type: functional; details: TK-10, 48 h, read-out: GI; in short: as §2
SNB-19 = experiment: Growth inhibition of human SNB19 cells at 10 uM after 48 hrs; type: functional; details: SNB-19, 48 h, read-out: GI; in short: as §2
SK-MEL-2 = experiment: Growth inhibition of human SK-MEL-2 cells at 10 uM after 48 hrs; type: functional; details: SK-MEL-2, 48 h, read-out: GI; in short: as §2
HT-29 = experiment: Growth inhibition of human HT-29 cells at 10 uM after 48 hrs; type: functional; details: HT-29, 48 h, read-out: GI; in short: as §1
[6] = Growth inhibition of human UO31 cells at 10 uM after 48 hrs; type: functional; details: UO-31, 48 h, read-out: GI; in short: as §2
[7] = Growth inhibition of human Hs 578T cells at 10 uM after 48 hrs; type: functional; details: read-out: GI; in short: as §1
T47D = experiment: Growth inhibition of human T47D cells at 10 uM after 48 hrs; type: functional; details: read-out: GI; in short: as §2
SF-268 = experiment: Growth inhibition of human SF268 cells at 10 uM after 48 hrs; type: functional; details: SF-268, 48 h, read-out: GI; in short: as §2
[8] = Growth inhibition of human HCC2998 cells at 10 uM after 48 hrs; type: functional; details: HCC 2998, 48 h, read-out: GI; in short: as §1
[9] = Growth inhibition of human EKVX cells at 10 uM after 48 hrs; type: functional; details: read-out: GI; in short: as §1
NCI-H23 = experiment: Growth inhibition of human NCI-H23 cells at 10 uM after 48 hrs; type: functional; details: NCI-H23, 48 h, read-out: GI; in short: as §1
786-0 = experiment: Growth inhibition of human 786-0 cells at 10 uM after 48 hrs; type: functional; details: 786-0, 48 h, read-out: GI; in short: as §1
PC-3 = experiment: Growth inhibition of human PC3 cells at 10 uM after 48 hrs; type: functional; details: PC-3, 48 h, read-out: GI; in short: as §1
DU-145 = experiment: Growth inhibition of human DU145 cells at 10 uM after 48 hrs; type: functional; details: DU-145, 48 h, read-out: GI; in short: as §1
CAKI-1 = experiment: Growth inhibition of human CAKI-1 cells at 10 uM after 48 hrs; type: functional; details: CAKI-1, 48 h, read-out: GI; in short: as §1
[10] = Growth inhibition of human OVCAR5 cells at 10 uM after 48 hrs; type: functional; details: OVCAR-5, 48 h, read-out: GI; in short: as §1
NCI-H226 = experiment: Growth inhibition of human NCI-H226 cells at 10 uM after 48 hrs; type: functional; details: NCI-H226, 48 h, read-out: GI; in short: as §1
SK-MEL-28 = experiment: Growth inhibition of human SK-MEL-28 cells at 10 uM after 48 hrs; type: functional; details: SK-MEL-28, 48 h, read-out: GI; in short: as §2
K562 = experiment: Growth inhibition of human K562 cells at 10 uM after 48 hrs; type: functional; details: K562, 48 h, read-out: GI; in short: as §1
SR = experiment: Growth inhibition of human SR cells at 10 uM after 48 hrs; type: functional; details: read-out: GI; in short: as §2
Dihydrofolate reductase = target: T1, Dihydrofolate reductase (Bos taurus, UniProt P00376); experiment: Inhibition of bovine liver DHFR measured for every 1 min of 10 mins
T1 sequence (P00376 whole entry): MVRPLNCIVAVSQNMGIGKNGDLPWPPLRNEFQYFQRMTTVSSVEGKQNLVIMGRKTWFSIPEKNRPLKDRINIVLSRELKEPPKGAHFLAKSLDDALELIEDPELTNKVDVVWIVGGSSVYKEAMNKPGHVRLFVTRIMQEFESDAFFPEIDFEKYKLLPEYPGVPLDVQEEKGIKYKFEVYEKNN

Clc1ccc(/C=C2\CCCC3=C(c4ccc(Cl)cc4)Nc4ccccc4N=C32)cc1
78.5%: inhibition of growth at 10 µM (SR)
84.1%: inhibition of growth at 10 µM (HT-29)
82.7%: inhibition of growth at 10 µM (KM12)
< 30%: inhibition of growth at 10 µM (CCRF-CEM) | inhibition of growth at 10 µM (NCI-H322M) | inhibition of growth at 10 µM (IGROV-1) | inhibition of growth at 10 µM [1] | inhibition of growth at 10 µM (HL-60(TB)) | inhibition of growth at 10 µM [3] | inhibition of growth at 10 µM (SK-OV-3) | inhibition of growth at 10 µM (MDA-MB-231) | inhibition of growth at 10 µM [4] | inhibition of growth at 10 µM (SNB-75) | inhibition of growth at 10 µM (SN12C) | inhibition of growth at 10 µM (TK-10) | inhibition of growth at 10 µM (SNB-19) | inhibition of growth at 10 µM (SK-MEL-2) | inhibition of growth at 10 µM [6] | inhibition of growth at 10 µM [7] | inhibition of growth at 10 µM (T47D) | inhibition of growth at 10 µM (SF-268) | inhibition of growth at 10 µM [8] | inhibition of growth at 10 µM [9] | inhibition of growth at 10 µM (NCI-H23) | inhibition of growth at 10 µM (786-0) | inhibition of growth at 10 µM (PC-3) | inhibition of growth at 10 µM (DU-145) | inhibition of growth at 10 µM (CAKI-1) | inhibition of growth at 10 µM [10] | inhibition of growth at 10 µM (NCI-H226) | inhibition of growth at 10 µM (SK-MEL-28)
5.1 µM: GI50 [5]
61.9 µM: TGI [5]
> 100 µM: LC50 [5]
64.2%: inhibition of growth at 10 µM (MCF7)
34.7%: inhibition of growth at 10 µM [2]
33%: inhibition of growth at 10 µM (OVCAR-3)
52.8%: inhibition of growth at 10 µM (K562)
58.6%: inhibition of growth at 10 µM (SW-620)
0.3 µM: IC50 (Dihydrofolate reductase)
34.3%: inhibition of growth at 10 µM (OVCAR-8)
34.2%: inhibition of growth at 10 µM (MOLT-4)

COc1ccc(/C=C2\CCCc3c2nc(N)nc3-c2ccc(OC)cc2)cc1
< 30%: inhibition of growth at 10 µM (CCRF-CEM) | inhibition of growth at 10 µM (NCI-H322M) | inhibition of growth at 10 µM (OVCAR-8) | inhibition of growth at 10 µM (IGROV-1) | inhibition of growth at 10 µM [1] | inhibition of growth at 10 µM (MCF7) | inhibition of growth at 10 µM (MOLT-4) | inhibition of growth at 10 µM (OVCAR-3) | inhibition of growth at 10 µM [2] | inhibition of growth at 10 µM (KM12) | inhibition of growth at 10 µM [3] | inhibition of growth at 10 µM (SK-OV-3) | inhibition of growth at 10 µM (MDA-MB-231) | inhibition of growth at 10 µM [4] | inhibition of growth at 10 µM (SNB-75) | inhibition of growth at 10 µM (SN12C) | inhibition of growth at 10 µM (SW-620) | inhibition of growth at 10 µM (TK-10) | inhibition of growth at 10 µM (SNB-19) | inhibition of growth at 10 µM (SK-MEL-2) | inhibition of growth at 10 µM (HT-29) | inhibition of growth at 10 µM [6] | inhibition of growth at 10 µM [7] | inhibition of growth at 10 µM (T47D) | inhibition of growth at 10 µM (SF-268) | inhibition of growth at 10 µM [8] | inhibition of growth at 10 µM [9] | inhibition of growth at 10 µM (NCI-H23) | inhibition of growth at 10 µM (786-0) | inhibition of growth at 10 µM (PC-3) | inhibition of growth at 10 µM (DU-145) | inhibition of growth at 10 µM (CAKI-1) | inhibition of growth at 10 µM [10] | inhibition of growth at 10 µM (NCI-H226) | inhibition of growth at 10 µM (SK-MEL-28) | inhibition of growth at 10 µM (K562) | inhibition of growth at 10 µM (SR)
18 µM: IC50 (Dihydrofolate reductase)
32.2%: inhibition of growth at 10 µM (HL-60(TB))
